Activity calls are given as the source filed them.
Columns and labels:
[1] = test system: Klebsiella pneumoniae; assay: Antibacterial activity against drug-resistant carbapenemase producing Klebsiella pneumoniae clinical isolate KP-14-1 after 16 to 20 hrs by broth microdilution method; type: functional
Summary of the method: (§1)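 CLSI broth microdilution in Mueller-Hinton broth. A 4-6 h culture was diluted to about 10⁶ CFU/mL and mixed 1:1 with compound dilutions prepared at 256 to 0.5 µg/mL from aqueous stocks. Plates were incubated at 37 °C for 16-20 h and read visually for MIC. Each concentration was run in duplicate, and the experiment was repeated at least twice. Vancomycin and meropenem were comparators.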

[2] = test system: Klebsiella pneumoniae; assay: Antibacterial activity against drug-resistant carbapenemase producing Klebsiella pneumoniae clinical isolate KP-14-18 after 16 to 20 hrs by broth microdilution method; type: functional; summary of the method: as §1
[3] = test system: Klebsiella pneumoniae; assay: Antibacterial activity against drug-resistant carbapenemase producing Klebsiella pneumoniae clinical isolate KP-13-45 after 16 to 20 hrs by broth microdilution method; type: functional; summary of the method: as §1
[4] = test system: Staphylococcus aureus; assay: Antibacterial activity against methicillin-resistant Staphylococcus aureus clinical isolate 1208143 after 16 to 20 hrs by broth microdilution method; type: functional; summary of the method: as §1
[5] = test system: Escherichia coli; assay: Antibacterial activity against drug-resistant NDM1 producing Escherichia coli clinical isolate CF-13-61 after 16 to 20 hrs by broth microdilution method; type: functional; summary of the method: as §1
[6] = test system: Klebsiella pneumoniae; assay: Antibacterial activity against drug-resistant carbapenemase producing Klebsiella pneumoniae clinical isolate KP-14-45 after 16 to 20 hrs by broth microdilution method; type: functional; summary of the method: as §1
[7] = test system: Escherichia coli; assay: Antibacterial activity against drug-resistant NDM1 producing Escherichia coli clinical isolate EC-13-49 after 16 to 20 hrs by broth microdilution method; type: functional; summary of the method: as §1
[8] = test system: Staphylococcus aureus; assay: Antibacterial activity against methicillin-resistant Staphylococcus aureus clinical isolate 1104060 after 16 to 20 hrs by broth microdilution method; type: functional; summary of the method: as §1
[9] = test system: Salmonella enterica; assay: Antibacterial activity against Salmonella enterica ATCC 13076 after 16 to 20 hrs by broth microdilution method; type: functional
Summary of the method: (§2)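 Broth microdilution per CLSI. Bacteria grown 4-6 h (about 10⁸ CFU/mL), then diluted to about 10⁶ CFU/mL. Medium: Mueller-Hinton broth, except Luria-Bertani broth for E. coli. Compounds in sterile water, twofold series 256-0.5 µg/mL, mixed 1:1 with inoculum, 37 °C for 16-20 h. MIC is the lowest concentration without visible growth. Duplicate wells; experiment repeated at least twice.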

[10] = test system: Staphylococcus aureus; assay: Antibacterial activity against methicillin-resistant Staphylococcus aureus clinical isolate 20131012632sau after 16 to 20 hrs by broth microdilution method; type: functional; summary of the method: as §1
[11] = test system: Klebsiella pneumoniae; assay: Antibacterial activity against drug-resistant carbapenemase producing Klebsiella pneumoniae clinical isolate KP-14-2 after 16 to 20 hrs by broth microdilution method; type: functional; summary of the method: as §1
[12] = test system: Klebsiella pneumoniae; assay: Antibacterial activity against drug-resistant carbapenemase producing Klebsiella pneumoniae clinical isolate KP-13-55 after 16 to 20 hrs by broth microdilution method; type: functional; summary of the method: as §1
[13] = test system: Klebsiella pneumoniae; assay: Antibacterial activity against drug-resistant carbapenemase producing Klebsiella pneumoniae clinical isolate KP-14-3 after 16 to 20 hrs by broth microdilution method; type: functional; summary of the method: as §1
[14] = test system: Staphylococcus aureus; assay: Antibacterial activity against methicillin-resistant Staphylococcus aureus clinical isolate 1105183 cono7 after 16 to 20 hrs by broth microdilution method; type: functional; summary of the method: as §1
[15] = test system: Escherichia coli; assay: Antibacterial activity against drug-resistant NDM1 producing Escherichia coli clinical isolate EA-14-61 after 16 to 20 hrs by broth microdilution method; type: functional; summary of the method: as §1
[16] = test system: Klebsiella pneumoniae; assay: Antibacterial activity against drug-resistant carbapenemase producing Klebsiella pneumoniae clinical isolate EC-13-23 after 16 to 20 hrs by broth microdilution method; type: functional; summary of the method: as §1
[17] = test system: Klebsiella pneumoniae; assay: Antibacterial activity against drug-resistant carbapenemase producing Klebsiella pneumoniae clinical isolate KP-14-4 after 16 to 20 hrs by broth microdilution method; type: functional; summary of the method: as §1
[18] = test system: Staphylococcus aureus; assay: Antibacterial activity against methicillin-resistant Staphylococcus aureus clinical isolate 20130911034sau after 16 to 20 hrs by broth microdilution method; type: functional; summary of the method: as §1
[19] = test system: Staphylococcus aureus; assay: Induction of cytoplasmic membrane depolarization in Staphylococcus aureus ATCC 29213 at 10 to 20 ug/ml measured every 2 mins for 12 mins by DiSC35 dye-based fluorescence assay; type: functional, organism-based
Summary of the method: (§3)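 Mid-log cells (~10⁸ CFU/mL) were suspended in PBS (S. aureus) or HEPES/glucose/KCl with EDTA (E. coli). They were preloaded with DiSC3(5) for 30 min (S. aureus) or 40 min (E. coli), and baseline fluorescence was read for 8 min. Compound was added to 20 µg/mL final, and fluorescence (ex 622/em 670 nm) was read every 2 min for 12 min. Water served as control.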

[20] = test system: Klebsiella pneumoniae; assay: Antibacterial activity against drug-resistant carbapenemase producing Klebsiella pneumoniae clinical isolate KP-13-54 after 16 to 20 hrs by broth microdilution method; type: functional; summary of the method: as §1
[21] = test system: Escherichia coli; assay: Antibacterial activity against drug-resistant NDM1 producing Escherichia coli clinical isolate Ecl-13-62 after 16 to 20 hrs by broth microdilution method; type: functional; summary of the method: as §1
[22] = test system: Escherichia coli; assay: Antibacterial activity against drug-resistant NDM1 producing Escherichia coli clinical isolate SM-15-84 after 16 to 20 hrs by broth microdilution method; type: functional; summary of the method: as §1
[23] = test system: Klebsiella pneumoniae; assay: Antibacterial activity against drug-resistant carbapenemase producing Klebsiella pneumoniae clinical isolate KP-14-5 after 16 to 20 hrs by broth microdilution method; type: functional; summary of the method: as §1
[24] = test system: Escherichia coli; assay: Induction of inner membrane permeabilization in Escherichia coli ATCC 25922 at 10 to 20 ug/ml measured every 2 mins for 12 mins by propidium iodide staining-based fluorescence assay; type: functional, organism-based
Summary of the method: (§4)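 Mid-log cells (~10⁸ CFU/mL) were suspended in PBS (S. aureus) or HEPES/glucose/KCl (E. coli). They were preincubated with propidium iodide for 30 min (S. aureus) or 40 min (E. coli), and baseline fluorescence was read for 8 min. Compound was added to 20 µg/mL final, and fluorescence (ex 535/em 617 nm) was read every 2 min for 12 min.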

[25] = test system: Escherichia coli; assay: Induction of cytoplasmic membrane depolarization in Escherichia coli ATCC 25922 at 10 to 20 ug/ml measured every 2 mins for 12 mins by DiSC35 dye-based fluorescence assay; type: functional, organism-based; summary of the method: as §3
[26] = test system: Staphylococcus aureus; assay: Antibacterial activity against Staphylococcus aureus ATCC 29213 after 16 to 20 hrs by broth microdilution method; type: functional; summary of the method: as §2
[27] = test system: Klebsiella pneumoniae; assay: Antibacterial activity against drug-resistant carbapenemase producing Klebsiella pneumoniae clinical isolate KP-14-8 after 16 to 20 hrs by broth microdilution method; type: functional; summary of the method: as §1
[28] = test system: Escherichia coli; assay: Antibacterial activity against drug-resistant NDM1 producing Escherichia coli clinical isolate EC-14-54 after 16 to 20 hrs by broth microdilution method; type: functional; summary of the method: as §1
[29] = test system: Staphylococcus aureus; assay: Antibacterial activity against methicillin-resistant Staphylococcus aureus clinical isolate 1-may after 16 to 20 hrs by broth microdilution method; type: functional; summary of the method: as §1
[30] = test system: Staphylococcus aureus; assay: Antibacterial activity against methicillin-resistant Staphylococcus aureus clinical isolate 1207007 after 16 to 20 hrs by broth microdilution method; type: functional; summary of the method: as §1
[31] = test system: Enterococcus faecalis; assay: Antibacterial activity against Enterococcus faecalis ATCC 29212 after 16 to 20 hrs by broth microdilution method; type: functional; summary of the method: as §2
[32] = test system: Staphylococcus aureus; assay: Induction of inner membrane permeabilization in Staphylococcus aureus ATCC 29213 at 10 to 20 ug/ml measured every 2 mins for 12 mins by propidium iodide staining-based fluorescence assay; type: functional, organism-based; summary of the method: as §4
[33] = test system: Escherichia coli; assay: Antibacterial activity against Escherichia coli ATCC 25922 after 16 to 20 hrs by broth microdilution method; type: functional; summary of the method: as §2
[34] = test system: Staphylococcus aureus; assay: Antibacterial activity against methicillin-resistant Staphylococcus aureus clinical isolate 0906202 after 16 to 20 hrs by broth microdilution method; type: functional; summary of the method: as §1
[35] = test system: Escherichia coli; assay: Antibacterial activity against drug-resistant NDM1 producing Escherichia coli clinical isolate CF-15-61 after 16 to 20 hrs by broth microdilution method; type: functional; summary of the method: as §1
[36] = test system: Escherichia coli; assay: Antibacterial activity against drug-resistant NDM1 producing Escherichia coli clinical isolate Ecl-14-59 after 16 to 20 hrs by broth microdilution method; type: functional; summary of the method: as §1
[37] = test system: Escherichia coli; assay: Antibacterial activity against drug-resistant NDM1 producing Escherichia coli clinical isolate 1460 after 16 to 20 hrs by broth microdilution method; type: functional; summary of the method: as §1
[38] = test system: Staphylococcus aureus; assay: Antibacterial activity against methicillin-resistant Staphylococcus aureus clinical isolate 0831010 after 16 to 20 hrs by broth microdilution method; type: functional; summary of the method: as §1
[39] = test system: Escherichia coli; assay: Antibacterial activity against drug-resistant NDM1 producing Escherichia coli clinical isolate KP-13-58 after 16 to 20 hrs by broth microdilution method; type: functional; summary of the method: as §1
[40] = Hemolytic activity in sheep RBC after 1 hr; type: ADME, cell-based, Ovis aries, Erythrocyte; conditions: sheep red blood cells (erythrocytes)
Summary of the method: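 Sheep red blood cells (150 µL suspension) mixed with 50 µL of compound dilutions (5120-10 µg/mL), 1 h at 37 °C, then centrifuged. Supernatant read at 540 nm. Percent hemolysis calculated relative to RBC-only control (0%) and 0.1% Triton X-100 (100%).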

[41] = test system: Escherichia coli; assay: Antibacterial activity against drug-resistant NDM1 producing Escherichia coli clinical isolate Ecl-14-56 after 16 to 20 hrs by broth microdilution method; type: functional; summary of the method: as §1
[42] = test system: Escherichia coli; assay: Antibacterial activity against drug-resistant NDM1 producing Escherichia coli clinical isolate Ecl-14-58 after 16 to 20 hrs by broth microdilution method; type: functional; summary of the method: as §1

CCCCCCCC[N+](C)(C)CC(=O)Nc1ccc(C(=O)/C=C/c2ccc(Cl)cc2)cc1.[Cl-]
32 µg/mL: MIC [12]
2 µg/mL: MIC [4] | MIC [10] | MIC [26] | MIC [29] | MIC [31]
8 µg/mL: MIC [3] | MIC [5] | MIC [6] | MIC [9] | MIC [13] | MIC [16] | MIC [17] | MIC [20] | MIC [21] | MIC [23] | MIC [27] | MIC [35] | MIC [36] | MIC [37]
> 500 µg/mL: HC50 at 1 h [40]
16 µg/mL: MIC [1] | MIC [2] | MIC [7] | MIC [11] | MIC [22] | MIC [28]
active: Activity [19] | Activity [24] | Activity [25] | Activity [32]
1 µg/mL: MIC [14] | MIC [34] | MIC [38]
0.5 µg/mL: MIC [18] | MIC [30]
4 µg/mL: MIC [8] | MIC [15] | MIC [33] | MIC [39] | MIC [41] | MIC [42]

CCCCCCCC[N+](C)(C)CC(=O)Nc1ccc(C(=O)/C=C/c2cccc(Cl)c2)cc1.[Cl-]
4 µg/mL: MIC [3] | MIC [7] | MIC [9] | MIC [13] | MIC [15] | MIC [16] | MIC [17] | MIC [20] | MIC [21] | MIC [23] | MIC [27] | MIC [28] | MIC [33] | MIC [34] | MIC [36] | MIC [37] | MIC [41] | MIC [42]
16 µg/mL: MIC [5] | MIC [22]
active: Activity [19] | Activity [24] | Activity [25] | Activity [32]
1 µg/mL: MIC [4] | MIC [14] | MIC [29] | MIC [31] | MIC [39]
0.5 µg/mL: MIC [18] | MIC [30] | MIC [38]
2 µg/mL: MIC [10] | MIC [26]
186 µg/mL: HC50 at 1 h [40]
8 µg/mL: MIC [1] | MIC [2] | MIC [6] | MIC [8] | MIC [11] | MIC [12] | MIC [35]

CCCCCCCC[N+](C)(C)CC(=O)Nc1ccc(C(=O)/C=C/c2ccc(F)cc2)cc1.[Cl-]
4 µg/mL: MIC [1] | MIC [3] | MIC [7] | MIC [9] | MIC [15] | MIC [17] | MIC [20] | MIC [21] | MIC [23] | MIC [27] | MIC [34] | MIC [35] | MIC [36] | MIC [42]
1 µg/mL: MIC [14] | MIC [29] | MIC [39]
2 µg/mL: MIC [4] | MIC [10] | MIC [16] | MIC [26] | MIC [31] | MIC [33]
8 µg/mL: MIC [2] | MIC [6] | MIC [8] | MIC [12] | MIC [13] | MIC [37]
16 µg/mL: MIC [5] | MIC [11] | MIC [22] | MIC [28] | MIC [41]
0.5 µg/mL: MIC [18] | MIC [30] | MIC [38]
active: Activity [19] | Activity [24] | Activity [25] | Activity [32]
83 µg/mL: HC50 at 1 h [40]
